Test results from ChEMBL document CHEMBL3352276, “Design, synthesis and in vitro antitumor activity of novel N-substituted-4-phenyl/benzylphthalazin-1-ones” (Eur J Med Chem, 2015).
Activity calls are given as the source filed them. The rule behind the calls is not given here.

Key:
[1] = system: HepG2; test: Cell cycle arrest in human HepG2 cells assessed as accumulation at preG1 phase at IC50 for 24 hrs by propidium iodide staining-based FACS analysis relative to untreated control; type: functional
Summary of the method: (§1)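 HepG2 cells exposed 24 h at each compound's preset concentration. Then washed in ice-cold PBS, fixed in ice-cold 70% ethanol, treated with 0.1 mg/ml RNase and stained with PI. DNA content read by flow cytometry, and phase distribution compared with untreated control. Triplicate experiments.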

[2] = system: HepG2; test: Induction of apoptosis in human HepG2 cells assessed as upregulation of Bax expression at IC50 by sandwich ELISA relative to untreated control; type: functional
[3] = system: HepG2; test: Cell cycle arrest in human HepG2 cells assessed as reduction in S phase at IC50 for 24 hrs by propidium iodide staining-based FACS analysis relative to untreated control; type: functional; summary of the method: as §1
[4] = system: HepG2; test: Induction of apoptosis in human HepG2 cells assessed as down regulation of Bcl2 expression at IC50 by sandwich ELISA relative to untreated control; type: functional
[5] = system: MCF7; test: Antiproliferative activity against human MCF7 cells after 72 hrs by SRB assay; type: functional, cell-based; conditions: MCF7, 72 h
Summary of the method: (§2)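 SRB assay. HT-29 grown in DMEM; HepG2 and MCF-7 grown in RPMI-1640, all with 10% heat-inactivated FBS at 37 °C under 5% CO2. Cells seeded at 1000–2000/well, left 24 h, then exposed to a range of concentrations for 72 h. Fixed with 10% TCA for 1 h at 4 °C, stained with 0.4% SRB, OD read at 564 nm. IC50 taken from a Boltzmann sigmoidal nonlinear fit. Mean ± S.D. of three separate experiments.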

[6] = system: HepG2; test: Antiproliferative activity against human HepG2 cells after 72 hrs by SRB assay; type: functional, cell-based; conditions: HepG2, 72 h
[7] = system: HepG2; test: Cell cycle arrest in human HepG2 cells assessed as reduction in G0/G1 phase at IC50 for 24 hrs by propidium iodide staining-based FACS analysis relative to untreated control; type: functional; summary of the method: as §1
[8] = system: HepG2; test: Induction of apoptosis in human HepG2 cells assessed as apoptotic cells after 24 hrs by annexin-V/FITC-propidium iodide staining-based FACS analysis relative to untreated control; type: functional
Summary of the method: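 HepG2 cells treated for 24 h, harvested and washed in PBS. 10^5 cells stained with annexin V-FITC and PI from a detection kit. Flow cytometry used unstained cells for voltage and compensation. Early plus late apoptotic quadrants (LR+UR) compared with control. Triplicate experiments.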

[9] = system: HepG2; test: Induction of apoptosis in human HepG2 cells assessed as increase in caspase-3 expression at IC50 by sandwich ELISA relative to untreated control; type: functional
[10] = system: HT-29; test: Antiproliferative activity against human HT-29 cells after 72 hrs by SRB assay; type: functional, cell-based; conditions: HT-29, 72 h; summary of the method: as §2
[11] = system: HT-29; test: Ratio of doxorubicin IC50 to compound IC50 for human HT-29 cells; type: functional
[12] = system: HepG2; test: Cell cycle arrest in human HepG2 cells assessed as increase in S phase at IC50 for 24 hrs by propidium iodide staining-based FACS analysis relative to untreated control
[13] = system: HT-29; test: Induction of apoptosis in human HT-29 cells assessed as increase in caspase-3 expression at IC50 by sandwich ELISA relative to untreated control; type: functional
[14] = system: HepG2; test: Ratio of doxorubicin IC50 to compound IC50 for human HepG2 cells; type: functional
Summary of the method: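 SRB growth assay: HepG2 in RPMI-1640 + 10% heat-inactivated FBS, seeded 1000–2000 cells/well, dosed after 24 h with graded concentrations alongside doxorubicin for 72 h; TCA-fixed, SRB-stained, OD 564 nm. IC50 fitted as Boltzmann sigmoidal curve vs untreated controls, three separate experiments; ratio = doxorubicin IC50 / compound IC50 from the same assay.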

Row | IC50 [5] [µM] | IC50 [6] [µM] | IC50 [10] [µM] | Structure (SMILES) | also measured
1 | 58 | 3.5 | 41.2 | O=C(Cn1nc(-c2ccccc2)c2ccccc2c1=O)Nc1cccc(C(F)(F)F)c1 | Activity [1]: inactive; Activity [2]: 44%; Activity [3]: inactive; Activity [4]: 9.6%; Activity [7]: inactive; Ratio [8]: 2.1; Ratio [9]: 2.5
2 | 35 | 10.6 | 46.2 | O=C(Cn1nc(-c2ccccc2)c2ccccc2c1=O)Nc1ccc(F)cc1 | –
3 | 10.8 | 14.3 | 3.68 | O=C(Cn1nc(Cc2ccccc2)c2ccccc2c1=O)Nc1cccc(Cl)c1 | Ratio IC50 [11]: 2
4 | 30 | 33 | 88.6 | O=C(Cn1nc(-c2ccccc2)c2ccccc2c1=O)Nc1ccccc1Cl | –
5 | 74 | 3.29 | 3.05 | O=C(Cn1nc(-c2ccccc2)c2ccccc2c1=O)Nc1cccc(Cl)c1 | Activity [1]: inactive; Activity [2]: 43.5%; Activity [3]: inactive; Activity [4]: 22%; Activity [7]: inactive; Ratio [8]: 2.4; Ratio [9]: 3; Ratio IC50 [11]: 2.5; Ratio [13]: 5.6
6 | 33 | 10.3 | 4.02 | O=C(Cn1nc(-c2ccccc2)c2ccccc2c1=O)Nc1ccc(Cl)cc1 | Ratio IC50 [11]: 1.9
7 | 43 | 13.4 | 99 | O=C(Cn1nc(-c2ccccc2)c2ccccc2c1=O)Nc1ccccc1 | –

Further lines, the molecule ahead of its results:

Row | Structure (SMILES) | IC50 [5] [µM] | IC50 [6] [µM] | IC50 [10] [µM] | also measured
8 | O=C(Cn1nc(Cc2ccccc2)c2ccccc2c1=O)Nc1ccc(Cl)cc1 | 13 | > 100 | 2.98 | Ratio IC50 [11]: 2.6
9 | O=C(Cn1nc(Cc2ccccc2)c2ccccc2c1=O)Nc1ccccc1 | 36 | 66 | 95.4 | –
10 | COc1ccc(NC(=O)Cn2nc(Cc3ccccc3)c3ccccc3c2=O)cc1 | 62 | 69 | > 100 | –
11 | COc1cccc2c1C(=O)c1c(O)c3c(c(O)c1C2=O)C[C@@](O)(C(=O)CO)C[C@@H]3O[C@H]1C[C@H](N)[C@H](O)[C@H](C)O1 [DOXORUBICIN] | – | 3.45 | 7.7 | –
12 | O=C(Cn1nc(Cc2ccccc2)c2ccccc2c1=O)Nc1ccc(F)cc1 | 30 | 27 | 98 | –
13 | O=C(Cn1nc(Cc2ccccc2)c2ccccc2c1=O)Nc1cccc(C(F)(F)F)c1 | 3.85 | 3.52 | 61 | Ratio [1]: 9.4; Activity [12]: 27.7%; Activity [2]: 39.9%; Activity [4]: 22%; Activity [7]: 32.3%; Ratio [8]: 2.7; Ratio [9]: 2.8
14 | COc1ccc(NC(=O)Cn2nc(-c3ccccc3)c3ccccc3c2=O)cc1 | 77 | > 100 | > 100 | –
15 | O=C(Cn1nc(Cc2ccccc2)c2ccccc2c1=O)Nc1ccccc1Cl | 89 | 1.2 | 42.8 | Ratio [1]: 28; Activity [2]: 80.2%; Ratio IC50 [14]: 2.9; Ratio [3]: 1.9; Activity [4]: 34%; Ratio [7]: 2; Ratio [8]: 9.5; Ratio [9]: 4
